# Data reported in ChEMBL document CHEMBL1770123, “SPF32629A and SPF32629B: enantioselective synthesis, determination of absolute configuration, cytotoxicity and antibacterial evaluation” (Eur J Med Chem, 2011).
# How the values were obtained:
# [1] = test system: Salmonella typhimurium; experiment: Antimicrobial activity against Salmonella Typhimurium at 1000 ug/disc after 24 hrs by disc diffusion method; assay type: functional, Salmonella enterica subsp. enterica serovar Typhimurium; conditions: Salmonella enterica, read-out: DIZ
# [2] = test system: Staphylococcus aureus; experiment: Antimicrobial activity against methicillin-resistant Staphylococcus aureus strain 1 TB3G after 24 hrs by microdilution method; assay type: functional
# In short: (§1)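 Growth was judged by turbidity. The MIC was taken as the lowest concentration giving the lowest growth.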
# [3] = test system: Bacillus subtilis; experiment: Antimicrobial activity against Bacillus subtilis after 24 hrs by microdilution method; assay type: functional
# In short: (§2)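 Growth was judged by turbidity, and the MIC was taken as the minimum concentration giving the lowest growth. Amikacin served as reference.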
# [4] = test system: A549; experiment: Cytotoxicity against human A549 cells assessed as cell death at 2 ug after 48 hrs by MTT assay; assay type: functional
# In short: (§3)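 A549 cells were grown in DMEM with 2 mmol L-glutamine, 10% FBS, penicillin (50 IU/mL) and streptomycin, at 37 °C and 5% CO2. 1×10^4 cells/well were plated and treated 24 h later with compound diluted in medium for 48 h. Controls were DMSO-matched and untreated wells. MTT 0.4 mg/mL in PBS was added for 4 h in the dark, then DMSO for 4 h. A540 was read and reported as % live cells relative to untreated.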
# [5] = test system: Klebsiella pneumoniae; experiment: Antimicrobial activity against Klebsiella pneumoniae at 500 ug/disc after 24 hrs by disc diffusion method; assay type: functional; conditions: read-out: DIZ
# [6] = test system: Staphylococcus aureus; experiment: Antimicrobial activity against methicillin-resistant Staphylococcus aureus strain 2 TB4G after 24 hrs by microdilution method; assay type: functional; in short: as §1
# [7] = test system: Staphylococcus aureus; experiment: Antimicrobial activity against methicillin-resistant Staphylococcus aureus strain 1 TB3G at 1000 ug/disc after 24 hrs by disc diffusion method; assay type: functional; conditions: read-out: DIZ
# In short: (§4)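 Disc diffusion on 2.4% Mueller-Hinton agar inoculated with the strain. Paper discs 6 mm across were loaded with test compound and placed on the agar. Plates were incubated at 37 °C for 24 h. Read-out was the diameter of the inhibition zone in mm.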
# [8] = test system: Staphylococcus epidermidis; experiment: Antimicrobial activity against Staphylococcus epidermidis at 500 ug/disc after 24 hrs by disc diffusion method; assay type: functional; conditions: read-out: DIZ
# [9] = test system: Listeria monocytogenes; experiment: Antimicrobial activity against Listeria monocytogenes at 500 ug/disc after 24 hrs by disc diffusion method; assay type: functional; conditions: read-out: DIZ
# [10] = test system: Listeria monocytogenes; experiment: Antimicrobial activity against Listeria monocytogenes after 24 hrs by microdilution method; assay type: functional; in short: as §2
# [11] = test system: Klebsiella pneumoniae; experiment: Antimicrobial activity against Klebsiella pneumoniae at 1000 ug/disc after 24 hrs by disc diffusion method; assay type: functional; conditions: read-out: DIZ
# [12] = test system: Bacillus subtilis; experiment: Antimicrobial activity against Bacillus subtilis at 1000 ug/disc after 24 hrs by disc diffusion method; assay type: functional; conditions: read-out: DIZ
# [13] = test system: Staphylococcus aureus; experiment: Antimicrobial activity against Staphylococcus aureus at 1000 ug/disc after 24 hrs by disc diffusion method; assay type: functional; conditions: read-out: DIZ
# [14] = test system: A549; experiment: Cytotoxicity against human A549 cells assessed as cell death at 25 ug after 48 hrs by MTT assay; assay type: functional; in short: as §3
# [15] = test system: A549; experiment: Cytotoxicity against human A549 cells assessed as cell death at 1 ug after 48 hrs by MTT assay; assay type: functional; in short: as §3
# [16] = test system: A549; experiment: Cytotoxicity against human A549 cells assessed as cell death at 10 ug after 48 hrs by MTT assay; assay type: functional; in short: as §3
# [17] = test system: Escherichia coli; experiment: Antimicrobial activity against Escherichia coli at 500 ug/disc after 24 hrs by disc diffusion method; assay type: functional; conditions: read-out: DIZ
# [18] = test system: A549; experiment: Cytotoxicity against human A549 cells assessed as cell death at 5 ug after 48 hrs by MTT assay; assay type: functional; in short: as §3
# [19] = test system: Staphylococcus aureus; experiment: Antimicrobial activity against Staphylococcus aureus after 24 hrs by microdilution method; assay type: functional; in short: as §2
# [20] = test system: Escherichia coli; experiment: Antimicrobial activity against Escherichia coli after 24 hrs by microdilution method; assay type: functional; in short: as §2
# [21] = test system: Staphylococcus aureus; experiment: Antimicrobial activity against methicillin-resistant Staphylococcus aureus strain 4 TB5G at 1000 ug/disc after 24 hrs by disc diffusion method; assay type: functional; conditions: read-out: DIZ; in short: as §4
# [22] = test system: Staphylococcus epidermidis; experiment: Antimicrobial activity against Staphylococcus epidermidis after 24 hrs by microdilution method; assay type: functional; in short: as §2
# [23] = test system: Staphylococcus aureus; experiment: Antimicrobial activity against Staphylococcus aureus at 500 ug/disc after 24 hrs by disc diffusion method; assay type: functional; conditions: read-out: DIZ; in short: as §4
# [24] = test system: Staphylococcus aureus; experiment: Antimicrobial activity against methicillin-resistant Staphylococcus aureus strain 1 TB3G at 500 ug/disc after 24 hrs by disc diffusion method; assay type: functional; conditions: read-out: DIZ; in short: as §4
# [25] = target: T1, Chymase (Homo sapiens, UniProt P23946); experiment: Inhibition of human chymase
# T1 sequence (P23946 whole entry): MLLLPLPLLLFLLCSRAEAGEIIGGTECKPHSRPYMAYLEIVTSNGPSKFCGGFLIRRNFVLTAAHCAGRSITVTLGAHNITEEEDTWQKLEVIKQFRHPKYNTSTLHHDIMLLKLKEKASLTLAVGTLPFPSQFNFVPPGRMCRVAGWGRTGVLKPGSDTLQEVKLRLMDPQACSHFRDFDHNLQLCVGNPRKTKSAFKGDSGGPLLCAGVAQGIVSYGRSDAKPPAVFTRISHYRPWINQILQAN
# [26] = test system: Salmonella typhimurium; experiment: Antimicrobial activity against Salmonella Typhimurium after 24 hrs by microdilution method; assay type: functional, Salmonella enterica subsp. enterica serovar Typhimurium; conditions: Salmonella enterica; in short: as §2
# [27] = test system: Salmonella typhimurium; experiment: Antimicrobial activity against Salmonella Typhimurium at 500 ug/disc after 24 hrs by disc diffusion method; assay type: functional, Salmonella enterica subsp. enterica serovar Typhimurium; conditions: Salmonella enterica, read-out: DIZ
# [28] = Inhibition of human elastase
# [29] = test system: Staphylococcus aureus; experiment: Antimicrobial activity against methicillin-resistant Staphylococcus aureus strain 2 TB4G at 500 ug/disc after 24 hrs by disc diffusion method; assay type: functional; conditions: read-out: DIZ; in short: as §4
# [30] = test system: Klebsiella pneumoniae; experiment: Antimicrobial activity against Klebsiella pneumoniae after 24 hrs by microdilution method; assay type: functional; in short: as §2
# [31] = test system: Staphylococcus aureus; experiment: Antimicrobial activity against methicillin-resistant Staphylococcus aureus strain 2 TB4G at 1000 ug/disc after 24 hrs by disc diffusion method; assay type: functional; conditions: read-out: DIZ; in short: as §4
# [32] = test system: Staphylococcus epidermidis; experiment: Antimicrobial activity against Staphylococcus epidermidis at 1000 ug/disc after 24 hrs by disc diffusion method; assay type: functional; conditions: read-out: DIZ
# [33] = test system: A549; experiment: Cytotoxicity against human A549 cells after 48 hrs by MTT assay; assay type: functional, cell-based; conditions: A549, 48 h
# In short: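 A549 cells were kept in DMEM with 2 mM L-glutamine, 10% FBS, penicillin 50 IU/mL and streptomycin at 37 °C under 5% CO2. 1×10^4 cells per well were treated 24 h after seeding with compounds diluted in medium for 48 h. MTT (0.4 mg/mL in PBS) was added for 4 h in the dark, formazan was dissolved in DMSO for 4 h and absorbance read at 540 nm. Viability was expressed as % of untreated cells, and IC50 was derived.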
# [34] = test system: Staphylococcus aureus; experiment: Antimicrobial activity against methicillin-resistant Staphylococcus aureus strain 4 TB5G after 24 hrs by microdilution method; assay type: functional; in short: as §1
# [35] = test system: Escherichia coli; experiment: Antimicrobial activity against Escherichia coli at 1000 ug/disc after 24 hrs by disc diffusion method; assay type: functional; conditions: read-out: DIZ
# [36] = test system: Listeria monocytogenes; experiment: Antimicrobial activity against Listeria monocytogenes at 1000 ug/disc after 24 hrs by disc diffusion method; assay type: functional; conditions: read-out: DIZ
# [37] = test system: Bacillus subtilis; experiment: Antimicrobial activity against Bacillus subtilis at 500 ug/disc after 24 hrs by disc diffusion method; assay type: functional; conditions: read-out: DIZ
# [38] = test system: Staphylococcus aureus; experiment: Antimicrobial activity against methicillin-resistant Staphylococcus aureus strain 4 TB5G at 500 ug/disc after 24 hrs by disc diffusion method; assay type: functional; conditions: read-out: DIZ; in short: as §4
smiles,measurement,setting,value
CC(C)CC(=O)OC(c1ccccc1)c1cc(O)c(C(=O)O)c(=O)[nH]1 (racemic),zone of inhibition at 1000 µg/disc,[1],20 mm
same,MIC,[2],> 100 µg/mL
same,MIC,[3],25 µg/mL
same,Activity,[4],21.53%
same,zone of inhibition at 500 µg/disc,[5],12 mm
same,MIC,[6],> 100 µg/mL
same,zone of inhibition at 1000 µg/disc,[7],10 mm
same,zone of inhibition at 500 µg/disc,[8],8 mm
same,zone of inhibition at 500 µg/disc,[9],11 mm
same,MIC,[10],50 µg/mL
same,zone of inhibition at 1000 µg/disc,[11],21 mm
same,zone of inhibition at 1000 µg/disc,[12],13 mm
same,zone of inhibition at 1000 µg/disc,[13],15 mm
same,Activity,[14],81.53%
same,Activity,[15],7.07%
same,Activity,[16],71.07%
same,zone of inhibition at 500 µg/disc,[17],8 mm
same,Activity,[18],44%
same,MIC,[19],> 100 µg/mL
same,MIC,[20],50 µg/mL
same,zone of inhibition at 1000 µg/disc,[21],12 mm
same,MIC,[22],> 100 µg/mL
same,zone of inhibition at 500 µg/disc,[23],7 mm
same,zone of inhibition at 500 µg/disc,[24],5 mm
same,IC50,[25],1.22 µM
same,MIC,[26],> 100 µg/mL
same,zone of inhibition at 500 µg/disc,[27],9 mm
same,IC50,[28],4.5 µg/mL
same,zone of inhibition at 500 µg/disc,[29],7 mm
same,MIC,[30],50 µg/mL
same,zone of inhibition at 1000 µg/disc,[31],12 mm
same,zone of inhibition at 1000 µg/disc,[32],17 mm
same,IC50,[33],11 µM
same,MIC,[34],> 100 µg/mL
same,zone of inhibition at 1000 µg/disc,[35],15 mm
same,zone of inhibition at 1000 µg/disc,[36],20 mm
same,zone of inhibition at 500 µg/disc,[37],7 mm
same,zone of inhibition at 500 µg/disc,[38],6 mm
